Inconclusive results are not listed. Activity calls are given as the source filed them.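 Rule for the calls, unless noted: active = inhibition over a set limit, the all-compound mean plus 3 SD, in both replicate runs; inconclusive = over that limit in just one replicate run; inactive = at or under that limit in both runs.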

A word on the viability: it is a read-out of living cells in per cent, often relative to untreated cells. As a reminder, the inhibition is the change of the read-out against control, counted positive when it falls.

A short description of test [1]: growth inhibitors of H69AR lung tumor, primary screen, human, duplicate replicates (AID 580;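 active = viability at or under a set limit in both replicates, limit being median viability minus 3 SD, cut at about 48% in these data, passing the limit was not always enough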;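 note: 100% = mean luminescence of untreated wells and 0% = no signal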). Conditions: H69AR lung tumor cells viability, ATP luminescence, 72 h; at 10 µM; stronger effect = lower value.
Test [2] is described as follows: reversal of MRP1-mediated doxorubicin resistance, pilot screen, H69AR cells, doxorubicin co-treatment (AID 601;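 active = viability loss from added drug above about 55%, and viability with drug at most 40%, in both replicates, limit read from the data, passing the limit was not always enough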). The following applies: CellTiter-Glo, 72 h, at 10 µM; for differential viability (reversal): stronger effect = higher value.
A short description of test [3]: 384-well plate pilot, post-Golgi transport modulator project, inhibition of yeast transport mutant growth (AID 636; in the data active = inhibition above about 31%). Conditions: absorbance 615 nm, about 18 h, stronger effect = higher value.
Test [4] is described as follows: growth suppression of yeast trafficking mutant, preliminary HTS, modulators of trafficking downstream of Golgi apparatus project, 1536-format plate, OD 615 nm (AID 637; in the data active = inhibition above about 30%). The following applies: yeast transport mutant growth, absorbance 615 nm, 18 h; stronger effect = higher value.
Test [5] is described as follows: OD615 S. cerevisiae growth inhibition, permissive medium, pilot counter-assay, permissive growth control for S. cerevisiae lifespan shortening project (AID 705;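 active = growth inhibition above 25% in both replicates, a cutoff set 3 SD above the mean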). The following applies: OD615, 24 h, at 10 µM, stronger effect = higher value. Summed up: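 System: Engineered DeaD yeast | Buffer or medium: SC raffinose/galactose permissive medium | Incubation: Cells pre-grown 4 h, then 24 h compound exposure, 30 °C humidified | Measured by: Absorbance (optical density) at 615 nm | Read-out: Reduction in yeast growth (OD615)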

A short description of test [6]: Restrictive medium S. cerevisiae growth inhibition, OD615, pilot screen of yeast lifespan reduction project, restrictive growth control (AID 706;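 active = growth inhibition above a set limit, 3 SD over mean compound inhibition, in both replicates, cut at about 43% in these data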;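 note: modified DeaD lifespan yeast strain shifted to restrictive glucose medium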). Conditions: OD615, 48 h, at 10 µM, stronger effect = higher value. In short, it runs like this: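 Material: modified S. cerevisiae; Medium: glucose-based CSMM-D restrictive medium; Compound dosing: one concentration, 10 µM final, 0.25% DMSO; Incubation: 48 h compound exposure at 30 °C; Measured by: OD615.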

A short description of test [7]: viability gain of MRP-1-high H69AR cells under doxorubicin, pilot screen, MRP-1 activator project, CellTiter-Glo, duplicate (AID 807;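 active = viability increase at or above a cutoff of the median across tested compounds plus 3 SD, cut at about 8.5% in these data, passing the limit was not always enough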;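 note: compound pretreatment 18-22 h then 72 h combined with doxorubicin; 0% = doxorubicin alone and 100% = vehicle without doxorubicin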). The following applies: H69AR viability with doxorubicin, CellTiter-Glo luminescence; at 10 µM; stronger effect = higher value. On the technique in general: Cellular ATP, detected with luciferase, serves as a proxy for viable cell number.
The nature of test [8]: growth suppression of beta-catenin knockout HCT116, pilot screen, human colon tumor cells (AID 823;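 active = cell viability at or below a set limit in both duplicate runs, the limit being the all-compound median minus 4 SD, cut at about 23% in these data, passing the limit was not always enough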;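 note: 0% = wells killed by 20 µM Hyamine and 100% = untreated DMSO cell wells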). The following applies: CellTiter-Glo, 60 h, at 10 µM, stronger effect = lower value.
Test [9] in a line: growth suppression of PTEN-deleted HCT116, pilot screen, cell-based, HCT116 clonal line, CellTiter-Glo (AID 824;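 active = viability at or below 27.92% in each of two runs, the all-compound median minus 4 SD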;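 note: 0% = 20 µM Hyamine control and 100% = vehicle cell control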). Conditions: 60 h, at 10 µM, stronger effect = lower value.
Test [10] can be described thus: inhibitors of the yeast RAM network, pilot screen, dse1pr::URA3 reporter, 5-FOA selection (AID 869).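 Note: 0% = DMSO wells with no growth and 100% = 10 µM 1-NA-PP1 with full growth; RAM network block rescues cells from 5-FOA so hits raise OD615 growth.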 Conditions: S. cerevisiae dse1pr::URA3 5-FOA growth, OD615, 2 d; at 10 µM; stronger effect = higher value; strain carries analog-sensitive mutant Cbk1 kinase.
Setting [11] is: H69AR cells + 2 uM doxorubicin, measured here: viability with 2 uM doxorubicin, stronger effect = lower value.
[12] abbreviates: H69AR cells, compound alone cytotoxicity.

With `OCCNc1ncnc2c1c(-c1ccccc1)c(-c1ccccc1)n2Cc1ccco1`, the viability in test [1] is 72.4% (inactive); in [2] (setting [11]), 48.8%; in test [2] (setting [12]) it was 72.4%. For the same compound, in test [2] (H69AR cells + 2 uM doxorubicin), the differential viability (reversal) was 23.7% (inactive). Moreover, the inhibition in test [3] was -5.66% (inactive); in test [4], 15.7% (inactive).
Consider `O=C(O)c1ccc(CSc2nnc(COc3ccc(Cl)cc3Cl)o2)cc1`, for which the figures for the growth inhibition in [5] and in test [6] were 10.6% (inactive) and 20.2% (inactive), respectively. In [7], the viability increase is 2.94% (inactive). Further, the viability is 103% (inactive) in test [8] and 94.1% (inactive) in [9]. Besides, the inhibition in test [10] is 1.22% (inactive).
`O=C1C2CCCN2C(c2ccc(F)cc2)N1c1ccc(Cl)cc1` (stereo not given): the growth inhibition in [5] is -13% (inactive); in test [6], -0.82% (inactive). In test [7], the viability increase is -2.59% (inactive). Also, the figures for the viability in test [8] and in test [9] were 76.5% (inactive) and 67.8% (inactive), respectively. Also, the inhibition in [10] is 3.84% (inactive).
In the case of `O=C1CCCN1CCCNc1ncnc2c1cnn2-c1ccc(Cl)cc1`, the values for the growth inhibition in [5] and in [6] were 0.48% (inactive) and 1.48% (inactive), respectively. Also, the viability increase in test [7] was -0.95% (inactive). In addition, the viability in test [8] was 85% (inactive); in [9] it was 77% (inactive). Moreover, the inhibition in [10] is 1.3% (inactive).
`COc1ccc(OCCn2c(NC(=O)c3ccco3)nc3ccccc32)cc1`: the growth inhibition in test [5] is 2.63% (inactive); in test [6], 9.83% (inactive). Moreover, the viability increase in [7] is -6.84% (inactive). Besides, the viability in [8] is 56.9% (inactive); in test [9], 57.9% (inactive). Further, the inhibition in test [10] was 3.36% (inactive).
On to `Brc1ccccc1-c1nnc(CSc2nnc3sc4ccccc4n23)o1`, for which the results for the growth inhibition in [5] and in test [6] were 16.1% (inactive) and 64.8% (active), respectively. Also, the viability increase in [7] was -3.18% (inactive). The viability in test [8] is 96.1% (inactive); in [9], 91.7% (inactive). For the same compound, the inhibition in [10] is 2.15% (inactive).
As for `CSc1nnc2c3ccccc3n(Cc3ccccc3)c2n1`, the viability in [1] is 31.6% (active); in [2] (setting [11]), 30.3%; in test [2] (setting [12]), 31.6%. Besides, in test [2] (H69AR cells + 2 uM doxorubicin), the differential viability (reversal) was 1.23% (inactive). Further, the inhibition was -2.37% (inactive) in test [3] and 2.54% (inactive) in test [4].
Take `COC(=O)c1c(NC(=O)C2CC2)sc2c1CCCC2`: the growth inhibition in test [5] was 4.15% (inactive); in [6] it was 17% (inactive). For the same compound, the viability increase in [7] was -4.82% (inactive). The viability in [8] was 95.1% (inactive); in test [9], 81.7% (inactive). Further, in test [10], the inhibition was 1.37% (inactive).
In the case of `COc1ccccc1OCCSc1nnnn1-c1ccc(C)cc1`, the figures for the growth inhibition in test [5] and in test [6] were -13.8% (inactive) and -6.1% (inactive), respectively. Also, in test [7], the viability increase is 0.71% (inactive). Besides, the results for the viability in [8] and in [9] were 79.5% (inactive) and 78.7% (inactive), respectively. Besides, in [10], the inhibition was 2.32% (inactive).
Regarding `COc1cccc(NC(=O)c2ccc(S(=O)(=O)N3CCCCC3)cc2)c1`, the growth inhibition in [5] was 4.79% (inactive); in test [6] it was 5.21% (inactive). Also, in test [7], the viability increase is -1.52% (inactive). In addition, the values for the viability in test [8] and in [9] were 95.6% (inactive) and 85.7% (inactive), respectively. The inhibition in [10] was 1.28% (inactive).
For the compound `N#Cc1c(NC(=O)CCCN2C(=O)c3ccccc3C2=O)oc(-c2ccccc2)c1-c1ccccc1`, the growth inhibition is -1.81% (inactive) in test [5] and 1.75% (inactive) in test [6]. In addition, the viability increase in test [7] is 2.13% (inactive). Besides, the viability is 101% (inactive) in test [8] and 94.7% (inactive) in [9]. Further, in [10], the inhibition was -0.33% (inactive).
Turning to `Cc1csc(NC(=O)c2sc3nc(-c4cccs4)ccc3c2N)n1`, the differential viability (reversal) in test [2] (H69AR cells + 2 uM doxorubicin) is -12.4% (inactive). Besides, the figures for the viability in [2] (setting [11]) and in [2] (setting [12]) were 60.3% and 47.9%, respectively. For the same compound, the inhibition in test [3] is 0% (inactive); in [4], -6.35% (inactive).
As to `CC[C@@H]1C(=O)OC[C@@H]1Cc1cncn1C`, the inhibition in test [3] was -3.12% (inactive); in [4], -5.5% (inactive).
For the compound `Cc1ccc(CNC(=O)CS(=O)Cc2nc(-c3ccccc3C)oc2C)cc1` (stereo not given), the growth inhibition in [5] is -3.71% (inactive); in test [6] it was 1.06% (inactive). The viability increase in [7] was 0.04% (inactive). Besides, the figures for the viability in test [8] and in [9] were 90.3% (inactive) and 98.4% (inactive), respectively. Also, the inhibition in test [10] is 1.06% (inactive).
Regarding `O=S1(=O)C=C(SCCN2CCCCC2)c2ccccc21`, the growth inhibition in [5] is -4.08% (inactive); in [6] it was -20.4% (inactive). The viability increase in [7] was -7.06% (inactive). Further, the results for the viability in test [8] and in test [9] were 61.6% (inactive) and 66.9% (inactive), respectively. Also, the inhibition in test [10] was 1.29% (inactive).
As for `Cc1ccc(-c2nc(CS(=O)CC(=O)NCc3ccc(Cl)cc3)c(C)o2)cc1` (stereo not given), the values for the growth inhibition in [5] and in test [6] were 1.44% (inactive) and -4.35% (inactive), respectively. Further, in test [7], the viability increase is -2.83% (inactive). In addition, the viability in test [8] was 73.5% (inactive); in test [9] it was 80.2% (inactive). Further, the inhibition in test [10] was 3.42% (inactive).
For `N#CCCN1CCN(C(=S)c2ccc(-c3cccc(Cl)c3)o2)CC1`, the figures for the growth inhibition in [5] and in test [6] were -12.9% (inactive) and 22.7% (inactive), respectively. In addition, the viability increase in test [7] was -0.32% (inactive). The viability in test [8] was 76.9% (inactive); in [9], 83% (inactive). In addition, in [10], the inhibition is 1.51% (inactive).
`CCOC(=O)c1cc2c(=O)n3ccccc3nc2n(Cc2ccco2)c1=NC(=O)c1cccnc1`: the growth inhibition in test [5] is -1.49% (inactive); in test [6], 14% (inactive). Besides, the viability increase in [7] is 3.61% (inactive). The viability is 99.5% (inactive) in test [8] and 99% (inactive) in test [9]. The inhibition in [10] is 1.91% (inactive).
On to `COc1ccccc1-n1c(CNC(=O)c2ccccc2)nnc1SCC(=O)Nc1nnc(C)s1`, for which the growth inhibition in [5] was 3.6% (inactive); in test [6], 0.83% (inactive). For the same compound, in test [7], the viability increase was -0.83% (inactive). For the same compound, the viability in [8] was 103% (inactive); in test [9], 102% (inactive). Besides, the inhibition in test [10] is 1.05% (inactive).
`COCCNc1oc(-c2ccccc2Cl)nc1C#N`: the growth inhibition in test [5] is -7.99% (inactive); in [6], -2.94% (inactive). Moreover, in test [7], the viability increase is -0.81% (inactive). Further, the viability in test [8] is 111% (inactive); in [9], 89.3% (inactive). Also, in test [10], the inhibition is 1.51% (inactive).

The values above are taken from PubChem BioAssay.
